According to ChEMBL document CHEMBL4811250, “Discovery and Optimization of 2H-1λ2-Pyridin-2-one Inhibitors of Mutant Isocitrate Dehydrogenase 1 for the Treatment of Cancer” (J Med Chem, 2021):
pIC50: −log10 of the molar value. Values joined by “and” are separate entries in the source; they are usually repeats but may differ in a detail not shown here. Identical values can stand only once.

System: not listed separately
Experiment: Tmax in CD1 mouse brain at 30 mg/kg, po measured up to 24 hrs by LC-MS/MS analysis
Format: ADME, organism-based
Conditions: not given
How it was run: (§1)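 Fed male CD1 mice (6–8 weeks, ~25–30 g) given a single 30 mpk oral dose as a 3 mg/mL solution in 20% PEG300, 40% Solutol solution (30% w/w in water), 40% DI water. Plasma (heparin-Na, heart puncture) and whole brain taken from N=3 mice per time point, 15 min to 24 h. LC/MS/MS quantitation gave Tmax, Cmax and AUC.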

| Tmax [h] | SMILES |
| --- | --- |
| 6 | CCc1ccc(Cl)cc1-n1c(C=C(C)C)c(C(=O)N2CCNCC2)cc(-c2nc(-c3ccc(Cl)cc3)cs2)c1=O |

System: not listed separately
Experiment: Kinetic solubility of the compound in pH 7.4 phosphate buffer measured after 6 hrs by UV spectroscopy
Format: physicochemical
Conditions: read-out: Kinetic_solubility

| solubility kinetic at 6 h [µg/mL] | SMILES |
| --- | --- |
| < 1 | CCc1cccc(CC)c1-n1c(CC2CC2)c(C(=O)N2CCNCC2)cc(-c2nc(-c3ccc(Cl)cc3)cs2)c1=O |
| < 1 | CCc1cccc(CC)c1-n1c(C=C(C)C)c(C(=O)N2CCNC(=O)C2)cc(-c2nc(-c3ccc(Cl)cc3)cs2)c1=O |
| < 1 | CCc1ccc(Cl)cc1-n1c(C=C(C)C)c(C(=O)N2CCNCC2)cc(-c2nc(-c3ccc(Cl)cc3)cs2)c1=O |

System: not listed separately
Experiment: Permeability of compound at pH 7.4 by PAMPA assay
Format: ADME
Conditions: not given
How it was run: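 Stirring double-sink PAMPA using a lipid/dodecane membrane tuned for GI passive permeability, pH 7.4 on donor and acceptor sides. Compound at 0.05 mM (0.5% DMSO), 30 min permeation at room temperature with donor stirring. Donor and acceptor concentrations read by UV plate reader.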

| permeability | SMILES |
| --- | --- |
| 255 10^-6 cm/s and 434 10^-6 cm/s | CCc1ccc(Cl)cc1-n1c(C=C(C)C)c(C(=O)N2CCNCC2)cc(-c2nc(-c3ccc(Cl)cc3)cs2)c1=O |

Same assay, conditions: read-out: permeability

| Papp [×10⁻⁶ cm/s] | SMILES |
| --- | --- |
| 43 | CCc1cccc(CC)c1-n1c(CC2CC2)c(C(=O)N2CCNCC2)cc(-c2nc(-c3ccc(Cl)cc3)cs2)c1=O |
| 275 | CCc1cccc(CC)c1-n1c(C=C(C)C)c(C(=O)N2CCNC(=O)C2)cc(-c2nc(-c3ccc(Cl)cc3)cs2)c1=O |

System: not listed separately
Experiment: Metabolic stability in rat liver microsomes assessed as half life incubated for 15 mins by high resolution LC/MS analysis
Format: ADME, Microsome
Conditions: 0.25 h
How it was run: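 Rat liver microsomes (0.5 mg/mL protein) with 1.0 μM compound and NADPH regenerating system in 100 mM phosphate pH 7.4, 15 min at 37 °C. Quenched with acetonitrile containing albendazole internal standard. Percent remaining measured by high-resolution LC/MS.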

| t1/2 [h] | SMILES |
| --- | --- |
| 0.283 | CCc1cccc(CC)c1-n1c(CC2CC2)c(C(=O)N2CCNCC2)cc(-c2nc(-c3ccc(Cl)cc3)cs2)c1=O |
| 0.033 | CCc1cccc(CC)c1-n1c(C=C(C)C)c(C(=O)N2CCNC(=O)C2)cc(-c2nc(-c3ccc(Cl)cc3)cs2)c1=O |
| > 0.5 | CCc1ccc(Cl)cc1-n1c(C=C(C)C)c(C(=O)N2CCNCC2)cc(-c2nc(-c3ccc(Cl)cc3)cs2)c1=O |

System: not listed separately
Experiment: Ratio of AUClast in plasma to brain in CD1 mouse at 30 mg/kg, po measured up to 24 hrs by LC-MS/MS analysis
Format: ADME, organism-based
Conditions: in vivo
How it was run: as §1

| Ratio AUC | SMILES |
| --- | --- |
| 3.52 | CCc1ccc(Cl)cc1-n1c(C=C(C)C)c(C(=O)N2CCNCC2)cc(-c2nc(-c3ccc(Cl)cc3)cs2)c1=O |

System: not listed separately
Experiment: Tmax in CD1 mouse plasma at 30 mg/kg, po measured up to 24 hrs by LC-MS/MS analysis
Format: ADME, organism-based
Conditions: not given
How it was run: as §1

| Tmax [h] | SMILES |
| --- | --- |
| 4 | CCc1ccc(Cl)cc1-n1c(C=C(C)C)c(C(=O)N2CCNCC2)cc(-c2nc(-c3ccc(Cl)cc3)cs2)c1=O |

System: not listed separately
Experiment: Cmax in CD1 mouse brain at 30 mg/kg, po measured up to 24 hrs by LC-MS/MS analysis
Format: ADME, organism-based
Set-up: route oral, dose 30 mg/kg, time <=24
Conditions: not given
How it was run: as §1

| Cmax [ng/g] | SMILES |
| --- | --- |
| 595 | CCc1ccc(Cl)cc1-n1c(C=C(C)C)c(C(=O)N2CCNCC2)cc(-c2nc(-c3ccc(Cl)cc3)cs2)c1=O |

System: not listed separately
Experiment: AUClast in CD1 mouse brain at 30 mg/kg, po measured up to 24 hrs by LC-MS/MS analysis
Format: ADME, organism-based
Conditions: in vivo
How it was run: as §1

| AUClast [ng·h/g] | SMILES |
| --- | --- |
| 7000 | CCc1ccc(Cl)cc1-n1c(C=C(C)C)c(C(=O)N2CCNCC2)cc(-c2nc(-c3ccc(Cl)cc3)cs2)c1=O |

System: not listed separately
Experiment: Cmax in CD1 mouse plasma at 30 mg/kg, po measured up to 24 hrs by LC-MS/MS analysis
Format: ADME, organism-based
Set-up: route oral, dose 30 mg/kg, time <=24
Conditions: not given
How it was run: as §1

| Cmax [ng/mL] | SMILES |
| --- | --- |
| 2010 | CCc1ccc(Cl)cc1-n1c(C=C(C)C)c(C(=O)N2CCNCC2)cc(-c2nc(-c3ccc(Cl)cc3)cs2)c1=O |

System: not listed separately
Experiment: Drug level in human U87MG cells expressing IDH1 R132H mutation transfected in NCr mouse plasma at 30 mg/kg, po measured after 48 hrs by LC-MS/MS analysis
Format: ADME, organism-based, U-87MG ATCC
Conditions: read-out: Drug uptake
How it was run: (§2)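 Mice bearing subcutaneous U87MG glioblastoma cells carrying IDH1 R132H (1 x 10^7 cells/mouse) were staged at ~200 mg and randomized. Each received a single oral 30 mg/kg dose; vehicle was 10% NMP, 40% PEG300, 25% [30% Solutol in water], 25% DI water. K2EDTA blood and tumors were taken under isoflurane from 4 mice per group at 1–48 h. Drug was quantified by validated LC-MS/MS.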

| concentration at 48 h [µM] | SMILES |
| --- | --- |
| 6.8 | CCc1ccc(Cl)cc1-n1c(C=C(C)C)c(C(=O)N2CCNCC2)cc(-c2nc(-c3ccc(Cl)cc3)cs2)c1=O |

System: Isocitrate dehydrogenase [NADP] cytoplasmic (Homo sapiens), O75874 [R132H]
Experiment: Inhibition of IDH1 R132H mutant (unknown origin) expressed in human U87 cells assessed as R-2-hydroxyglutarate production at 500 nM after 48 hrs by LC-MS analysis
Format: cell-based
Set-up: scale not given: the % may be the effect or the level left
Conditions: not given
How it was run: (§3)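 U87-R132H cells (8000/well, DMEM high glucose, 10% FBS) were seeded, cultured overnight at 37 °C and 5% CO2, then given compound or DMSO. After 48 h, 2-HG secreted into the medium was measured by RapidFire LC-MS. Cell viability was checked by CellTiter-Glo.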

Chain of Isocitrate dehydrogenase [NADP] cytoplasmic (Homo sapiens), O75874 [R132H] (O75874 whole entry R132H): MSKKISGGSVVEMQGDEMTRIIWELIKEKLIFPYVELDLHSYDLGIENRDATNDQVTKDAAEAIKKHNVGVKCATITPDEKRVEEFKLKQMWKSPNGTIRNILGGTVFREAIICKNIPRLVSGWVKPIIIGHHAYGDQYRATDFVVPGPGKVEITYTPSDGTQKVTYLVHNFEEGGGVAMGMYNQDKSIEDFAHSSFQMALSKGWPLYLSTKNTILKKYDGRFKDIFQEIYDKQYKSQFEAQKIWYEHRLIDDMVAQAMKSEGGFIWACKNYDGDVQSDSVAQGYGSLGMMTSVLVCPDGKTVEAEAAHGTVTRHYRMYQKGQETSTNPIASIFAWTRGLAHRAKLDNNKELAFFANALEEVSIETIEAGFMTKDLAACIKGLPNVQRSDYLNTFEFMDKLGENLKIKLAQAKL

| Activity [%] | SMILES |
| --- | --- |
| 13 | CCc1cccc(CC)c1-n1c(C=C(C)C)c(C(=O)N2CCNC(=O)C2)cc(-c2nc(-c3ccc(Cl)cc3)cs2)c1=O |
| 4.1 | CCc1ccc(Cl)cc1-n1c(C=C(C)C)c(C(=O)N2CCNCC2)cc(-c2nc(-c3ccc(Cl)cc3)cs2)c1=O |

Biological target: Isocitrate dehydrogenase [NADP] cytoplasmic (Homo sapiens, UniProt O75874, R132C)
Experiment: Inhibition of IDH1 R132C mutant (unknown origin) assessed as reduction in NADPH consumption using alpha-KG as substrate incubated for 5 mins by diaphorase/resazurin-coupled system
Conditions: not given

Chain of Isocitrate dehydrogenase [NADP] cytoplasmic (Homo sapiens, UniProt O75874, R132C) (O75874 2-414 R132C limits assumed): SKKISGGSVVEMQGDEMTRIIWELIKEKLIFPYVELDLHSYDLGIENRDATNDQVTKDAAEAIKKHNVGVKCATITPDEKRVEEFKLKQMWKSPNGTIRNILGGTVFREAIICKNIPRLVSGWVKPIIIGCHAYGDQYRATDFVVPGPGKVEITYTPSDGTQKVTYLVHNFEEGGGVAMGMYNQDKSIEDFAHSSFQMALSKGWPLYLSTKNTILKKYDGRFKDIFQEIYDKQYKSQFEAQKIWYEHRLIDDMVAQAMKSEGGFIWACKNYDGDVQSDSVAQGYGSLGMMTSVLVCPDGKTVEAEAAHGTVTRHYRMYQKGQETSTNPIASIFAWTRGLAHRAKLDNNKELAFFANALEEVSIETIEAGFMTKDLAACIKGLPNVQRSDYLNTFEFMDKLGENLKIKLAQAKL

| pIC50 | SMILES |
| --- | --- |
| 7.31 | CCc1cccc(CC)c1-n1c(CC2CC2)c(C(=O)N2CCNCC2)cc(-c2nc(-c3ccc(Cl)cc3)cs2)c1=O |
| 7.41 | CCc1cccc(CC)c1-n1c(C=C(C)C)c(C(=O)N2CCNC(=O)C2)cc(-c2nc(-c3ccc(Cl)cc3)cs2)c1=O |

System: not listed separately
Experiment: Drug level in human U87MG cells expressing IDH1 R132H mutation transfected in NCr mouse plasma at 30 mg/kg, po measured after 36 hrs by LC-MS/MS analysis
Format: ADME, organism-based, U-87MG ATCC
Conditions: read-out: Drug uptake
How it was run: as §2

| concentration at 36 h [µM] | SMILES |
| --- | --- |
| 7.2 | CCc1ccc(Cl)cc1-n1c(C=C(C)C)c(C(=O)N2CCNCC2)cc(-c2nc(-c3ccc(Cl)cc3)cs2)c1=O |

System: Isocitrate dehydrogenase [NADP] cytoplasmic (Homo sapiens), O75874 [R132H]
Experiment: Inhibition of IDH1 R132H mutant (unknown origin) assessed as reduction in NADPH consumption using alpha-KG as substrate at 38 uM incubated for 5 mins by diaphorase/resazurin-coupled system relative to control
Conditions: not given

| inhibition [%] | SMILES |
| --- | --- |
| 107 | CCc1cccc(CC)c1-n1c(CC2CC2)c(C(=O)N2CCNCC2)cc(-c2nc(-c3ccc(Cl)cc3)cs2)c1=O |

System: Isocitrate dehydrogenase [NADP] cytoplasmic (Homo sapiens), O75874 [R132H]
Experiment: Inhibition of IDH1 R132H mutant (unknown origin) expressed in human U87 cells assessed as R-2-hydroxyglutarate production at 100 nM after 48 hrs by LC-MS analysis
Format: cell-based
Set-up: scale not given: the % may be the effect or the level left
Conditions: not given
How it was run: as §3

| Activity [%] | SMILES |
| --- | --- |
| 23 | CCc1cccc(CC)c1-n1c(C=C(C)C)c(C(=O)N2CCNC(=O)C2)cc(-c2nc(-c3ccc(Cl)cc3)cs2)c1=O |
| 5.9 | CCc1ccc(Cl)cc1-n1c(C=C(C)C)c(C(=O)N2CCNCC2)cc(-c2nc(-c3ccc(Cl)cc3)cs2)c1=O |

System: not listed separately
Experiment: Ratio of Cmax in plasma to brain in CD1 mouse at 30 mg/kg, po measured up to 24 hrs by LC-MS/MS analysis
Format: ADME, organism-based
Conditions: in vivo
How it was run: as §1

| Ratio | SMILES |
| --- | --- |
| 3.68 | CCc1ccc(Cl)cc1-n1c(C=C(C)C)c(C(=O)N2CCNCC2)cc(-c2nc(-c3ccc(Cl)cc3)cs2)c1=O |

System: not listed separately
Experiment: Drug level in human U87MG cells expressing IDH1 R132H mutation transfected in NCr mouse plasma at 30 mg/kg, po measured after 24 hrs by LC-MS/MS analysis
Format: ADME, organism-based, U-87MG ATCC
Conditions: read-out: Drug uptake
How it was run: as §2

| concentration at 24 h [µM] | SMILES |
| --- | --- |
| 9.5 | CCc1ccc(Cl)cc1-n1c(C=C(C)C)c(C(=O)N2CCNCC2)cc(-c2nc(-c3ccc(Cl)cc3)cs2)c1=O |

System: not listed separately
Experiment: AUClast in CD1 mouse plasma at 30 mg/kg, po measured up to 24 hrs by LC-MS/MS analysis
Format: ADME, organism-based
Set-up: route oral, dose 30 mg/kg, time <=24
Conditions: not given
How it was run: as §1

| AUC(0-t) at 24 h [ng·h/mL] | SMILES |
| --- | --- |
| 24400 | CCc1ccc(Cl)cc1-n1c(C=C(C)C)c(C(=O)N2CCNCC2)cc(-c2nc(-c3ccc(Cl)cc3)cs2)c1=O |

System: Isocitrate dehydrogenase [NADP] cytoplasmic (Homo sapiens), O75874 [R132C]
Experiment: Inhibition of IDH1 R132C mutant (unknown origin) assessed as reduction in NADPH consumption using alpha-KG as substrate at 38 uM incubated for 5 mins by diaphorase/resazurin-coupled system relative to control
Conditions: not given

Chain of Isocitrate dehydrogenase [NADP] cytoplasmic (Homo sapiens), O75874 [R132C] (O75874 whole entry R132C): as the sequence (O75874 whole entry R132H) above, with H132C counted along it

| inhibition [%] | SMILES |
| --- | --- |
| 96 | CCc1cccc(CC)c1-n1c(CC2CC2)c(C(=O)N2CCNCC2)cc(-c2nc(-c3ccc(Cl)cc3)cs2)c1=O |

Biological target: Isocitrate dehydrogenase [NADP] cytoplasmic (Homo sapiens, UniProt O75874, R132H)
Experiment: Inhibition of IDH1 R132H mutant (unknown origin) assessed as reduction in NADPH consumption using alpha-KG as substrate incubated for 5 mins by diaphorase/resazurin-coupled system
Conditions: not given

Chain of Isocitrate dehydrogenase [NADP] cytoplasmic (Homo sapiens, UniProt O75874, R132H) (O75874 2-414 R132H limits assumed): as the sequence (O75874 2-414 R132C limits assumed) above, with C131H counted along it

| pIC50 | SMILES |
| --- | --- |
| 7.26 | CCc1cccc(CC)c1-n1c(CC2CC2)c(C(=O)N2CCNCC2)cc(-c2nc(-c3ccc(Cl)cc3)cs2)c1=O |
| 7.46 | CCc1cccc(CC)c1-n1c(C=C(C)C)c(C(=O)N2CCNC(=O)C2)cc(-c2nc(-c3ccc(Cl)cc3)cs2)c1=O |
